T cruzi inh: blocks replication of Trypanosoma cruzi; T. cruzi beta-gal in NIH3T3, luminescence, 90 h; inhibition, % (test concentration not listed); 300,000 compounds, 1.4% hits;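 active = mean inhibition across valid replicates above about 55%, limit read from the data; inconclusive = mean below that limit but half or more replicates reach it; inactive = mean below it, under half of replicates reach it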;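 note: signal also drops with host cell toxicity which is not excluded here; 0% = plate median of DMSO wells and 100% = zero luminescence signal; higher percent means less beta-gal luminescence so fewer parasites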
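System – NIH/3T3 host cells with β-galactosidase reporter T. cruzi · Doses – single 50 nL compound addition per well in DMSO · Reagent – 5000 T. cruzi trypomastigotes/well · Medium – Low-serum DMEM with 2% FBS · Timing – ≥90 h infection period, 3 h prior cell attachment · Evaluation – parasite load inhibition, % · Technique – GalScreen luminescence, 60 min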
HIF activator: HIF pathway transcriptional activation; U2OS HRE-luciferase reporter, luminescence; normalized: DMSO 0%, desferrioxamine 100%; activation, % at 7.5 µM (by protocol); 300,000 compounds, 0.32% hits; AID 1910;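 active = mean activation of at least 10% of the iron chelator positive control signal, with at least half of replicates also reaching 10%; inconclusive = mean and replicate majority disagree about reaching 10%; inactive = mean and most replicates under 10%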
NRP1-CendR mod: NRP-1/CendR interaction modulation | O14786 | FAM-RPARPAR peptide binding to NRP-1, fluorescence polarization | inhibition, % at 25 µM | 360,000 compounds, 0.85% hits | AID 602438;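 active = inhibition or corrected inhibition above about 18%, plus a signal ratio from 0.5 to 1.5, limit read from the data, passing the limit was not always enough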
Yeast superoxide: caloric restriction mimetics inhibiting age-related superoxide in yeast | 330,000 compounds, 0.18% hits | S. cerevisiae aged cells, superoxide DHE fluorescence; hits give low values | AID 2690 | superoxide response (% of plate mean), % at 10 µM;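 active = superoxide response under a set limit, about three screen SD below normal, cut at about 65% in these data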;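 note: yeast aged for seven days with compound at 30 °C before DHE staining; 100% = average MFI of all compound-treated wells on the plate with controls excluded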
V-ATPase pHluor: alters yeast V-ATPase proton transport | S. cerevisiae, pHLuorin cytosolic pH fluorescence | response, % at 10 µM | 350,000 compounds, 0.37% hits | AID 504577; in the data active = response mostly above about 7.3%, no sharp cut-off; inactive = mostly below about 5.4%; note: actives read high
AI-2 QS modul: Vibrio harveyi AI-2 quorum sensing modulation; 300,000 compounds, 0.4% hits; activity change, % at 7.5 µM; Vibrio harveyi JMH597 AI-2 luminescence/OD600 ratio, 9 h; hits give low values; strain lacks LuxN and CqsS sensors; 0 = neutral-control median; AID 2094; in the data active = activity change below about -75%, passing the limit was not always enough; inconclusive = no clear call, values can overlap the other calls;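 note: luminescence divided by OD600 gain over 9 h not by final OD600 alone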
* hit, by the source's call; ? = inconclusive; · = no result given. Shown are actives, neighbours in structure and some others; about 3% of the full set was active somewhere.

SMILES	T cruzi inh	HIF activator	NRP1-CendR mod	Yeast superoxide	V-ATPase pHluor	AI-2 QS modul
COc1ccc(-n2ncc(Cl)c(Cl)c2=O)cc1	57*	0	9	·	·	16
C=CCn1c(SCC(=O)Nc2cc(NC(C)=O)ccc2OC)nnc1-c1ccccn1	-5	1	4	112	3	27
COc1cc2oc(=O)ccc2cc1[C@H](O)[C@@H](O)C(C)(C)O	·	·	9	90	-4	·
Cc1cccn2c(=O)nc(SCC(=O)N3N=C(c4cccs4)CC3c3ccc(F)cc3)nc12 (stereo unspecified)	67*	-1	10	·	1	34
CCCCOC(=O)c1ccc(NC(=O)C(=O)NCc2cccnc2)cc1	-4	25*	12	113	-5	5
O=C(CN1C2=NCCN2c2ccccc21)c1ccco1	-9	0	32*	91	3	21
Cc1cccc(C)c1NC(=O)C(c1ccccc1OC(F)(F)F)N1CCN(c2ccc(F)cc2)CC1 (stereo unspecified)	·	·	-8	·	·	·
CCOC(=O)c1cnc(-c2ccccc2)nc1Oc1ccc(OC)cc1	16	-1	26*	99	-2	18
Cc1ccc(C(=O)NCC(=O)N2CCCN(C)CC2)cc1C	·	·	2	97	3	·
COc1ccc([C@H]2CC(=O)C=C(c3ccc4c(c3)OCCO4)C2)cc1	·	·	26*	91	2	·
O=C(N/N=C/c1cc(Br)ccc1O)c1ccncc1	21	34*	-30	111	-3	-94*
CCCCC1=CC2=C(c3ccco3)C(=O)C(C)(OC(=O)c3ccc(OC)cc3)C(=O)C2=CN1Cc1ccccc1 (stereo unspecified)	20	-1	-39	102	14	9
Cc1ccc(NC(=O)CN(C)C(=O)C(c2ccccc2)c2ccccc2)cc1	·	·	-1	99	0	·
CCC(CO)Nc1ccn2nc(-c3cccc(Cl)c3)cc2n1 (stereo unspecified)	·	·	-1	·	·	·
COc1ccc(-c2cc(C3CCN(c4cc(Cl)nc(N)n4)CC3)[nH]n2)cc1	23	0	0	102	3	25
CCn1c(=O)c2ccccc2n(CC(=O)NCCC2=CCCCC2)c1=O	6	0	4	98	3	17
Nc1ccc(S(=O)(=O)Nc2ccc(C(=O)c3ccccc3)cc2)cc1	-12	0	-4	101	2	39
O=C(Nc1ncc(Cc2ccc(C(F)(F)F)cc2)s1)c1ccc(-c2cccc([N+](=O)[O-])c2)o1	36	0	-23	95	3	4
O=C(CCN1C(=O)COc2ccccc21)NCc1cccnc1	-11	0	3	90	-2	2
Fc1ccc(Nc2nnc(-c3ccncc3)s2)cc1Cl	·	·	35*	·	·	·
CN(C)C(=O)CCC(=O)N(C)CC1CCCN(CCc2ccc(F)cc2)C1 (stereo unspecified)	-8	-44	-4	94	-2	13
C1CCC(CNc2c3c(nc4nnnn24)CCCC3)CC1	68*	0	15	93	-2	21
CCN(CC)Cc1c(O)ccc2c(=O)c(Oc3ccccc3OC)c(C)oc12	-1	0	1	92	-5	5
CC(C)(C)OC(=O)N/N=C\c1ccc([N+](=O)[O-])s1	57*	0	11	118	-2	8
COc1ccc2nc(N3CCCC3)c(C#N)cc2c1	-1	3	-9	96	11*	10
O=C1C=C(c2cc(Cl)cc(Cl)c2)C[C@@H](c2ccc3c(c2)OCO3)C1	·	·	1	109	2	·

High-throughput results (PubChem)
